How the values were obtained:
NCI [1] = experiment: In vitro antitumor activity against carcinoma cell lines by 2-day assay; assay type: functional, Homo sapiens
How it was run: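 NCI panel sulforhodamine B assay: line-specific seeding, 24 h drug-free, then five 10-fold dilutions (top 10^-4 M) for 2 days; growth inhibition from protein-stain optical density change; mean log GI50 across panel.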

MCF7 = experiment: In vitro antitumor activity against MCF-7 carcinoma cell line.; assay type: functional, cell-based; conditions: Homo sapiens
How it was run: (§1)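 MTT assay, 7-day format: 250–300 cells/well, adhered 24 h drug-free, then compound 1 pM–100 μM (n = 8), final DMSO <0.25%; RPMI 1640/10% FCS, 37 °C, 5% CO2. MTT added after exposure, 4 h, formazan dissolved in DMSO–glycine (4:1), absorbance 550 nm.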

MDA-MB-468 = experiment: In vitro antitumor activity against MDA-468 carcinoma cell line.; assay type: functional, cell-based; conditions: Homo sapiens; how it was run: as §1
Homo sapiens = experiment: In vitro concentration to reduce colony formation of human tumor xenografts to 30% of the control; assay type: functional
How it was run: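 Clonogenic colony-formation assay using cells from 22 human tumor xenografts, tested at 0.1, 1.0 and 10 μg/mL; colony inhibition expressed as T/C, with T/C < 30% scored active; IC70 concentration reported.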

NCI [2] = experiment: In vitro antitumor activity against carcinoma cell lines by 6-day assay; assay type: functional, Homo sapiens
How it was run: (§2)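 NCI 60-cell-line panel, sulforhodamine B protein stain. Seeding density set per line's growth; 24 h drug-free incubation, then test agent at five 10-fold dilutions up to 10^-4 M for 6 days of exposure. Growth inhibition derived from change in protein-stain optical density; log GI50 reported.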

HCT-15 = experiment: In vitro antitumor activity against colon cancer HCT-15 cell lines by 6-day assay; assay type: functional; conditions: Homo sapiens, HCT-15, 144 h; how it was run: as §2
MDA-N = experiment: In vitro antitumor activity against Breast cancer MDA-N cell lines by 6-day assay; assay type: functional; conditions: Homo sapiens, 144 h; how it was run: as §2
HOP-92 = experiment: In vitro antitumor activity against Non-small cell lung cancer HOP92 cell lines by 6-day assay; assay type: functional; conditions: Homo sapiens, HOP-92, 144 h; how it was run: as §2
MDA-MB-435 = experiment: In vitro antitumor activity against Breast cancer MDA-MB-435 cell lines by 6-day assay; assay type: functional; conditions: Homo sapiens, MDA-MB-435, 144 h; how it was run: as §2
TK-10 = experiment: In vitro antitumor activity against Renal cancer TK-10 cell lines by 6-day assay; assay type: functional; conditions: Homo sapiens, TK-10, 144 h; how it was run: as §2
HCT-116 = experiment: In vitro antitumor activity against colon cancer HCT116 cell lines by 6-day assay; assay type: functional; conditions: Homo sapiens, HCT-116, 144 h; how it was run: as §2
RXF 393 = experiment: In vitro antitumor activity against Renal cancer RXF393 cell lines by 6-day assay; assay type: functional; conditions: Homo sapiens, RXF 393, 144 h; how it was run: as §2
A498 = experiment: In vitro antitumor activity against Renal cancer A498 cell lines by 6-day assay; assay type: functional; conditions: Homo sapiens, A498, 144 h; how it was run: as §2
SR = experiment: In vitro antitumor activity against Leukemia SR cell lines by 6-day assay; assay type: functional; conditions: Homo sapiens, 144 h; how it was run: as §2
SF-295 = experiment: In vitro antitumor activity against CNS cancer SF-295 cell lines by 6-day assay; assay type: functional; conditions: Homo sapiens, SF-295, 144 h; how it was run: as §2
SN12C = experiment: In vitro antitumor activity against Renal cancer SN12C cell lines by 6-day assay; assay type: functional; conditions: Homo sapiens, 144 h; how it was run: as §2
M14 = experiment: In vitro antitumor activity against melanoma M14 cell lines by 6-day assay; assay type: functional; conditions: Homo sapiens, M14, 144 h; how it was run: as §2
HL-60 = experiment: In vitro antitumor activity against Leukemia HL-60(TB) cell lines by 6-day assay; assay type: functional; conditions: Homo sapiens, HL-60, 144 h
How it was run: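 NCI 60-line panel screen using a sulforhodamine B protein-stain read-out. Seeding density is set by each line's growth. After a 24-h drug-free period, compound is added at five 10-fold dilutions up to 10^-4 M. Exposure lasts 6 days, and growth inhibition (GI50) is taken from the change in stain optical density.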

OVCAR-5 = experiment: In vitro antitumor activity against Ovarian cancer OVCAR-5 cell lines by 6-day assay; assay type: functional; conditions: Homo sapiens, OVCAR-5, 144 h; how it was run: as §2
ACHN = experiment: In vitro antitumor activity against Renal cancer ACHN cell lines by 6-day assay; assay type: functional; conditions: Homo sapiens, 144 h; how it was run: as §2
OVCAR-8 = experiment: In vitro antitumor activity against Ovarian cancer OVCAR-8 cell lines by 6-day assay; assay type: functional; conditions: Homo sapiens, OVCAR-8, 144 h; how it was run: as §2
SW-620 = experiment: In vitro antitumor activity against colon cancer SW-620 cell lines by 6-day assay; assay type: functional; conditions: Homo sapiens, SW-620, 144 h; how it was run: as §2
SK-MEL-5 = experiment: In vitro antitumor activity against melanoma SK-MEL-5 cell lines by 6-day assay; assay type: functional; conditions: Homo sapiens, SK-MEL-5, 144 h; how it was run: as §2
K562 = experiment: In vitro antitumor activity against Leukemia K-562 cell lines by 6-day assay; assay type: functional; conditions: Homo sapiens, K562, 144 h; how it was run: as §2
KM12 = experiment: In vitro antitumor activity against colon cancer KM12 cell lines by 6-day assay; assay type: functional; conditions: Homo sapiens, KM12, 144 h; how it was run: as §2
MOLT-4 = experiment: In vitro antitumor activity against Leukemia MOLT-4 cell lines by 6-day assay; assay type: functional; conditions: Homo sapiens, MOLT-4, 144 h; how it was run: as §2
SNB-75 = experiment: In vitro antitumor activity against CNS cancer SNB-75 cell lines by 6-day assay; assay type: functional; conditions: Homo sapiens, SNB-75, 144 h; how it was run: as §2
BT-549 = experiment: In vitro antitumor activity against Breast cancer BT-549 cell lines by 6-day assay; assay type: functional; conditions: Homo sapiens, BT-549, 144 h; how it was run: as §2
NCI-H322M = experiment: In vitro antitumor activity against Non-small cell lung cancer NCI-H322M cell lines by 6-day assay; assay type: functional; conditions: Homo sapiens, 144 h; how it was run: as §2
U-251 = experiment: In vitro antitumor activity against CNS cancer U251 cell lines by 6-day assay; assay type: functional; conditions: Homo sapiens, U-251, 144 h; how it was run: as §2
NCI-H23 = experiment: In vitro antitumor activity against Non-small cell lung cancer NCI-H23 cell lines by 6-day assay; assay type: functional; conditions: Homo sapiens, NCI-H23, 144 h; how it was run: as §2
SF-268 = experiment: In vitro antitumor activity against CNS cancer SF-268 cell lines by 6-day assay; assay type: functional; conditions: Homo sapiens, SF-268, 144 h; how it was run: as §2
A549 = experiment: In vitro antitumor activity against Non-small cell lung cancer A549/ATCC cell lines by 6-day assay; assay type: functional; conditions: Homo sapiens, A549, 144 h; how it was run: as §2
IGROV-1 = experiment: In vitro antitumor activity against Ovarian cancer IGROV1 cell lines by 6-day assay; assay type: functional; conditions: Homo sapiens, IGROV-1, 144 h; how it was run: as §2
SK-MEL-28 = experiment: In vitro antitumor activity against melanoma SK-MEL-28 cell lines by 6-day assay; assay type: functional; conditions: Homo sapiens, SK-MEL-28, 144 h; how it was run: as §2
CCRF-CEM = experiment: In vitro antitumor activity against Leukemia CCRF-CEM cell lines by 6-day assay; assay type: functional; conditions: Homo sapiens, 144 h; how it was run: as §2
EKVX = experiment: In vitro antitumor activity against Non-small cell lung cancer EKVX cell lines by 6-day assay; assay type: functional; conditions: Homo sapiens, 144 h; how it was run: as §2
DU-145 = experiment: In vitro antitumor activity against Prostate cancer DU145 cell lines by 6-day assay; assay type: functional; conditions: Homo sapiens, DU-145, 144 h; how it was run: as §2
COLO 205 = experiment: In vitro antitumor activity against colon cancer COLO 205 cell lines by 6-day assay; assay type: functional; conditions: Homo sapiens, COLO 205, 144 h; how it was run: as §2
CAKI-1 = experiment: In vitro antitumor activity against Renal cancer CAKI-1 cell lines by 6-day assay; assay type: functional; conditions: Homo sapiens, CAKI-1, 144 h; how it was run: as §2
UO-31 = experiment: In vitro antitumor activity against Renal cancer UO-31 cell lines by 6-day assay; assay type: functional; conditions: Homo sapiens, UO-31, 144 h; how it was run: as §2
SNB-19 = experiment: In vitro antitumor activity against CNS cancer SNB-19 cell lines by 6-day assay; assay type: functional; conditions: Homo sapiens, SNB-19, 144 h; how it was run: as §2
SK-OV-3 = experiment: In vitro antitumor activity against Ovarian cancer SK-OV-3 cell lines by 6-day assay; assay type: functional; conditions: Homo sapiens, SK-OV-3, 144 h; how it was run: as §2
HT-29 = experiment: In vitro antitumor activity against colon cancer HT-29 cell lines by 6-day assay; assay type: functional; conditions: Homo sapiens, HT-29, 144 h; how it was run: as §2
UACC-62 = experiment: In vitro antitumor activity against melanoma UACC-62 cell lines by 6-day assay; assay type: functional; conditions: Homo sapiens, UACC-62, 144 h; how it was run: as §2
RPMI-8226 = experiment: In vitro antitumor activity against Leukemia RPMI-8226 cell lines by 6-day assay; assay type: functional; conditions: Homo sapiens, RPMI-8226, 144 h; how it was run: as §2
UACC-257 = experiment: In vitro antitumor activity against melanoma UACC-257 cell lines by 6-day assay; assay type: functional; conditions: Homo sapiens, UACC-257, 144 h; how it was run: as §2
HCC 2998 = experiment: In vitro antitumor activity against colon cancer HCC2998 cell lines by 6-day assay; assay type: functional; conditions: Homo sapiens, HCC 2998, 144 h; how it was run: as §2
786-0 = experiment: In vitro antitumor activity against Renal cancer 786-0 cell lines by 6-day assay; assay type: functional; conditions: Homo sapiens, 786-0, 144 h; how it was run: as §2

CC(=O)Nc1ccc(-c2nc3ccccc3s2)cc1C
Mean log GI50 (NCI [1]): -4.36 M | IC50 (MCF7): > 10 µM | IC50 (MDA-MB-468): > 10 µM

CC(=O)Nc1ccc(-c2nc3ccccc3s2)cc1Cl
Mean log GI50 (NCI [1]): -4.54 M | IC50 (MCF7): > 0.01 µM | IC50 (MDA-MB-468): > 0.1 µM

Nc1ccc(-c2nc3ccccc3o2)cc1
Mean log GI50 (NCI [1]): -4.26 M | IC50 (MCF7): > 0.1 µM | IC50 (MDA-MB-468): > 1 µM

c1ccc2sc(-c3ccc4[nH]ncc4c3)nc2c1
IC50 (MCF7): > 10 µM | IC50 (MDA-MB-468): > 10 µM

C/C(S)=N/c1ccc(-c2nc3ccccc3s2)cc1
IC50 (MCF7): > 0.1 µM | IC50 (MDA-MB-468): > 0.1 µM

Cc1cc(-c2nc3ccccc3s2)ccc1N
Mean log GI50 (NCI [1]): -4.61 M | Mean IC70 (Homo sapiens): 6.9 µg/mL | IC50 (MCF7): < 0.001 µM | IC50 (MDA-MB-468): < 0.001 µM | Mean log GI50 (NCI [2]): -5.05 M

Nc1ccc(-c2nc3ccccc3s2)cc1Br
GI50 (HCT-15): 31.6 µM | GI50 (MDA-N): > 100 µM | GI50 (HOP-92): 40.7 µM | GI50 (MDA-MB-435): 97.7 µM | Mean log GI50 (NCI [1]): -4.67 M | GI50 (TK-10): < 0.01 µM | GI50 (HCT-116): < 0.01 µM | GI50 (RXF 393): 40.7 µM | GI50 (A498): 0.191 µM | GI50 (SR): 47.9 µM | GI50 (SF-295): 42.7 µM | GI50 (SN12C): > 100 µM | GI50 (M14): 64.6 µM | GI50 (HL-60): 9.55 µM | GI50 (OVCAR-5): < 0.01 µM | GI50 (ACHN): 44.7 µM | GI50 (OVCAR-8): 43.7 µM | IC50 (MCF7): < 0.001 µM | GI50 (SW-620): 45.7 µM | GI50 (SK-MEL-5): 15.8 µM | GI50 (K562): > 100 µM | GI50 (KM12): 69.2 µM | GI50 (MOLT-4): 46.8 µM | GI50 (SNB-75): > 100 µM | GI50 (BT-549): 57.5 µM | GI50 (NCI-H322M): > 100 µM | GI50 (U-251): 37.2 µM | GI50 (NCI-H23): 28.8 µM | GI50 (SF-268): 34.7 µM | GI50 (A549): > 100 µM | GI50 (IGROV-1): < 0.01 µM | IC50 (MDA-MB-468): < 0.001 µM | GI50 (SK-MEL-28): > 100 µM | GI50 (CCRF-CEM): 40.7 µM | GI50 (EKVX): 81.3 µM | GI50 (DU-145): > 100 µM | GI50 (COLO 205): < 0.01 µM | GI50 (CAKI-1): > 100 µM | GI50 (UO-31): 32.4 µM | GI50 (SNB-19): 47.9 µM | GI50 (SK-OV-3): 58.9 µM | GI50 (HT-29): 24.5 µM | GI50 (UACC-62): < 0.01 µM | GI50 (RPMI-8226): > 100 µM | GI50 (UACC-257): < 0.01 µM | Mean log GI50 (NCI [2]): -5.01 M | GI50 (HCC 2998): < 0.01 µM | GI50 (786-0): 66.1 µM
